From ChEMBL document CHEMBL3853298, “Total synthesis and in vitro bioevaluation of clavaminols A, C, H & deacetyl clavaminol H as potential chemotherapeutic and antibiofilm agents” (Eur J Med Chem, 2016)

Columns and labels:
Format in all cases: functional
[1] = system: Candida albicans; assay: Antifungal activity against Candida albicans MTCC 227 after 24 hrs by well diffusion method; conditions: MTCC 227, 24 h
Outline: (§1)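 Candida/Issatchenkia lawns (0.1 mL suspension) on Mueller-Hinton agar; 6.0 mm bored wells receive compound across a 250 to 0.48 per-well dose range, methanol as negative control. Plates kept 24 h at 30 °C. MIC is the lowest concentration producing a visible inhibition zone. Duplicate runs, mean values.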

[2] = system: Candida albicans; assay: Antifungal activity against Candida albicans MTCC 183 after 24 hrs by well diffusion method; conditions: MTCC 183, 24 h; outline: as §1
[3] = system: Candida albicans; assay: Antifungal activity against Candida albicans MTCC 854 after 24 hrs by well diffusion method; conditions: MTCC 854, 24 h; outline: as §1
[4] = system: Candida albicans; assay: Antifungal activity against Candida albicans MTCC 1637 after 24 hrs by well diffusion method; conditions: MTCC 1637, 24 h; outline: as §1
[5] = system: Candida albicans; assay: Antifungal activity against Candida albicans MTCC 3017 after 24 hrs by well diffusion method; conditions: MTCC 3017, 24 h; outline: as §1
[6] = system: Candida albicans; assay: Antifungal activity against Candida albicans MTCC 3018 after 24 hrs by well diffusion method; conditions: MTCC 3018, 24 h; outline: as §1
[7] = system: Candida albicans; assay: Antifungal activity against Candida albicans MTCC 3958 after 24 hrs by well diffusion method; conditions: MTCC 3958, 24 h; outline: as §1
[8] = system: Candida albicans; assay: Antifungal activity against Candida albicans MTCC 4748 after 24 hrs by well diffusion method; conditions: MTCC 4748, 24 h; outline: as §1
[9] = system: Candida albicans; assay: Antifungal activity against Candida albicans MTCC 7315 after 24 hrs by well diffusion method; conditions: MTCC 7315, 24 h; outline: as §1
[10] = Antifungal activity against Candida parapsilosis MTCC 1744 after 24 hrs by well diffusion method; outline: as §1
[11] = system: [Candida] aaseri; assay: Antifungal activity against Candida aaseri MTCC 1962 after 24 hrs by well diffusion method; conditions: Yamadazyma aaseri, MTCC 1962, 24 h; outline: as §1
[12] = Antifungal activity against Candida glabrata MTCC 3019 after 24 hrs by well diffusion method; conditions: Nakaseomyces glabratus; outline: as §1
[13] = Antifungal activity against Candida krusei MTCC 3020 after 24 hrs by well diffusion method; conditions: Pichia kudriavzevii; outline: as §1
[14] = system: Pichia sporocuriosa; assay: Antifungal activity against Issatchenkia hanoiensis MTCC 4755 after 24 hrs by well diffusion method; conditions: MTCC 4755, 24 h; outline: as §1
[15] = system: Candida albicans; assay: Fungicidal activity against Candida albicans MTCC 183 after 24 hrs; conditions: MTCC 183, 24 h
Outline: (§2)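 Candida grown overnight in Mueller Hinton broth. Compound serially diluted in the same broth from 150 to 0 and inoculated to a final 1.5 × 10^8 CFU/mL (0.5 McFarland), then 24 h at 37 °C. Tube contents plated onto Mueller Hinton agar for 24 h at 37 °C. MFC is the lowest concentration killing the yeast. Duplicates.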

[16] = system: Candida albicans; assay: Fungicidal activity against Candida albicans MTCC 227 after 24 hrs; conditions: MTCC 227, 24 h; outline: as §2
[17] = system: Candida albicans; assay: Fungicidal activity against Candida albicans MTCC 854 after 24 hrs; conditions: MTCC 854, 24 h; outline: as §2
[18] = system: Candida albicans; assay: Fungicidal activity against Candida albicans MTCC 1637 after 24 hrs; conditions: MTCC 1637, 24 h; outline: as §2
[19] = system: Candida albicans; assay: Fungicidal activity against Candida albicans MTCC 3017 after 24 hrs; conditions: MTCC 3017, 24 h; outline: as §2
[20] = system: Candida albicans; assay: Fungicidal activity against Candida albicans MTCC 3018 after 24 hrs; conditions: MTCC 3018, 24 h; outline: as §2
[21] = system: Candida albicans; assay: Fungicidal activity against Candida albicans MTCC 3958 after 24 hrs; conditions: MTCC 3958, 24 h; outline: as §2
[22] = system: Candida albicans; assay: Fungicidal activity against Candida albicans MTCC 4748 after 24 hrs; conditions: MTCC 4748, 24 h; outline: as §2
[23] = system: Candida albicans; assay: Fungicidal activity against Candida albicans MTCC 7315 after 24 hrs; conditions: MTCC 7315, 24 h; outline: as §2
[24] = system: Candida parapsilosis; assay: Fungicidal activity against Candida parapsilosis MTCC 1744 after 24 hrs; conditions: Lodderomyces parapsilosis, MTCC 1744, 24 h
Outline: (§3)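 Broth dilution in Mueller Hinton broth with serial compound concentrations from […]. Overnight Candida cultures added to a final 1.5 × 10^8 CFU/mL (0.5 McFarland). Incubated 24 h at 37 °C, then 10 µL of each tube plated on Mueller Hinton agar for 24 h at 37 °C. MFC taken as the lowest concentration that kills the strain. Run in duplicate.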

[25] = system: [Candida] aaseri; assay: Fungicidal activity against Candida aaseri MTCC 1962 after 24 hrs; conditions: Yamadazyma aaseri, MTCC 1962, 24 h; outline: as §2
[26] = system: Nakaseomyces glabratus; assay: Fungicidal activity against Candida glabrata MTCC 3019 after 24 hrs; conditions: MTCC 3019, 24 h; outline: as §2
[27] = system: Pichia kudriavzevii; assay: Fungicidal activity against Candida krusei MTCC 3020 after 24 hrs; conditions: MTCC 3020, 24 h; outline: as §3
[28] = system: Pichia sporocuriosa; assay: Fungicidal activity against Issatchenkia hanoiensis MTCC 4755 after 24 hrs; conditions: MTCC 4755, 24 h; outline: as §3

Clc1ccc(COC(Cn2ccnc2)c2ccc(Cl)cc2Cl)c(Cl)c1 (stereo not drawn) [MICONAZOLE]
7.8 µg/mL: MIC [1] | MIC [2] | MIC [3] | MIC [4] | MIC [5] | MIC [6] | MIC [7] | MIC [8] | MIC [9] | MIC [10] | MIC [11] | MIC [12] | MIC [13] | MIC [14] | MFC [15] | MFC [19] | MFC [20] | MFC [22] | MFC [23] | MFC [24] | MFC [25] | MFC [27] | MFC [28]
15.6 µg/mL: MFC [16] | MFC [17] | MFC [18] | MFC [21] | MFC [26]
